Assay results from ChEMBL document CHEMBL5104125, “Copper chelating cyclic peptidomimetic inhibits Aβ fibrillogenesis” (RSC Med Chem, 2022).
The source made the active and inactive calls. The calls are words filed in the database; no cut-off is given here. Where a SMILES comes first, the peptide text is derived from it. [ ]: non-standard residue; d: D form. The star is where a group is joined. X1 = CCN(CC)c1ccc2c(-c3ccc(C(=O)*)cc3)c3ccc(N(CC)CC)cc3[o+]c2c1; Sar = CNCC(=O)O

Columns and labels:
[1] = molecular target: Amyloid-beta precursor protein (Homo sapiens) (UniProt P05067); assay: Inhibition of amyloid beta (1 to 40) (unknown origin) aggregation assessed as bright green-gold birefringence at 2 M incubated for 6 days by Congo-red staining based image analysis; details: time 6.0 day
Amyloid-beta precursor protein (Homo sapiens), sequence (P05067 whole entry): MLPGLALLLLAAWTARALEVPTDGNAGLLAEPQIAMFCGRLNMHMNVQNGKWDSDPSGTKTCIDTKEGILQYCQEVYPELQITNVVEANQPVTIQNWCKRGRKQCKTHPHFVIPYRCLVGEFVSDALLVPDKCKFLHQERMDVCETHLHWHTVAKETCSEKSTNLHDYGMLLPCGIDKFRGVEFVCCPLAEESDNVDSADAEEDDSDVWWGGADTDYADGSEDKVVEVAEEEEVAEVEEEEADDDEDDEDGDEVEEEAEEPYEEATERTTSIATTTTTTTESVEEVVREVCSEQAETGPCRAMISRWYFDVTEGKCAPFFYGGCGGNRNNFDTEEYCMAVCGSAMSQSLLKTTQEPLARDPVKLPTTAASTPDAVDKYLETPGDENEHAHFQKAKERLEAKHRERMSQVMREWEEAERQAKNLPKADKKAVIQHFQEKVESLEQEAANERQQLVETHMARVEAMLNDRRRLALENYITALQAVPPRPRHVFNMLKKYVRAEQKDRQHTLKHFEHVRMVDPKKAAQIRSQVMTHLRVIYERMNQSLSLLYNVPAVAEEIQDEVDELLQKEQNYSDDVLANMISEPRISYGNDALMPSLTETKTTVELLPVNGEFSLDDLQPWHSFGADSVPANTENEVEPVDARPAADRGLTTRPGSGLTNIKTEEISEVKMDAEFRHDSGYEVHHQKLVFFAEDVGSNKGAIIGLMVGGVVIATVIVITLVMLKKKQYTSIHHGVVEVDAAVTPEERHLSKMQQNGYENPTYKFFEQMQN
Summary of the method: (§1)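 Aβ1-40 (40 μM) co-incubated with 2-fold molar excess of peptide in PBS pH 7.4 at 37 °C for six days. TEM images (200 nm scale) and Congo red-stained birefringence images (20 μm scale) captured.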

[2] = molecular target: Amyloid-beta precursor protein (Homo sapiens) (UniProt P05067); assay: Inhibition of amyloid beta (1 to 40) (unknown origin) aggregation assessed as increase in size of off-target aggregated species at 80 uM incubated upto 24 hr by DLS analysis
Summary of the method: (§2)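 Aβ1-40 (40 μM) alone or with 2 equivalents of peptide, incubated at pH 7.4, 37 °C. DLS size distribution and TEM morphology (500 nm scale) recorded at 1, 6, 12 and 24 h.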

Lipid bilayer = assay: Inhibition of membrane destabilization in carboxyfluorescein dye entrapped large unilamellar vesicle assessed as decrease in amyloid beta (1-40) induced carboxyfluorescein leakage upto 48 hrs by TEM analysis; details: in the assay text read “by fluorescence analysis” for “by TEM analysis”
Summary of the method: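 Carboxyfluorescein-loaded LUVs in PBS (50 mM) exposed to pre-incubated Aβ1-40 alone or Aβ1-40 with peptide (1:2). Final lipid 50 μM, Aβ1-40 2.5 μM (peptide:lipid 1:20), 37 °C. Dye leakage measured by fluorescence at intervals from 1 to 48 h; untreated LUV as control.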

Homo sapiens [3] = species: Homo sapiens; assay: Metal chelating activity assessed as extraction of Cu2+ from amyloid beta (1 to 40) (unknown origin)-Cu2+ complex by measuring fluorescence of Tyr10 at 80 uM incubated for 36 hrs by tyrosine intrinsic fluorescence assay
Summary of the method: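 Aβ1-40 (40 μM) in PBS (50 mM, pH 7.4), with Cu2+ added at 40 μM, then peptide at 80 μM (1:1:2). Tyr10 intrinsic fluorescence emission read at 308 nm and expressed as normalized fluorescence intensity.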

[4] = molecular target: Amyloid-beta precursor protein (Homo sapiens) (UniProt P05067); assay: Inhibition of amyloid beta (1 to 40) (unknown origin) aggregation assessed as reduction in beta sheet conformation at 2 M incubated for 6 days by circular dichroism analysis; details: time 6.0 day
[5] = Metal chelating activity assessed as compound-Zn2+ complex formation by measuring red shift at 2:1 ratio in presence of ZnCl2 by UV-Vis spectra analysis (Rvb= 264 nm)
[6] = Metal chelating activity assessed as compound-Cu2+ complex formation by measuring deviation in g values at 1 to 2 M in presence of CuSO4 by electron spin resonance analysis; details: dose 1-2 M
Summary of the method: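 ESR spectra recorded at room temperature on Cu2+ solution (5 mM) alone and with 1- or 2-fold molar ratio of peptide; g values read.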

[7] = Metal chelating activity assessed as compound-Zn2+ complex formation by measuring red shift at 1:1 ratio in presence of ZnCl2 by UV-Vis spectra analysis (Rvb= 265 nm)
[8] = molecular target: Amyloid-beta precursor protein (Homo sapiens) (UniProt P05067); assay: Inhibition of amyloid beta (1 to 40) (unknown origin) aggregation assessed as off-pathway aggregated species at 80 uM incubated upto 24 hr by TEM analysis; details: TDE = time-dependent effect; summary of the method: as §2
[9] = molecular target: Amyloid-beta precursor protein (Homo sapiens) (UniProt P05067); assay: Inhibition of amyloid beta (1 to 40) (unknown origin) aggregation at 0.5 M incubated for 6 days by thioflavin S based fluorescence analysis relative to control; details: time 6.0 day
[10] = molecular target: Amyloid-beta precursor protein (Homo sapiens) (UniProt P05067); assay: Inhibition of amyloid beta (1 to 40) (unknown origin) aggregation at 2 M incubated for 6 days by thioflavin S based fluorescence analysis relative to control; details: time 6.0 day
Summary of the method: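 Aβ1-40 (40 μM) co-incubated with 0.5-, 1- or 2-fold molar excess of peptide in PBS pH 7.4 at 37 °C for six days; ThT fluorescence monitored over time. Experiment done thrice, with two sets per solution and three readings per set.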

[11] = molecular target: Amyloid-beta precursor protein (Homo sapiens) (UniProt P05067); assay: Inhibition of amyloid beta (1 to 40) (unknown origin) aggregation assessed as reduction in beta sheet conformation at 2 M incubated for 6 days by FTIR analysis; details: time 6.0 day
[12] = Metal chelating activity assessed as compound-Cu2+ complex formation by measuring red shift at 2:1 ratio in presence of CuSO4 by UV-Vis spectra analysis (Rvb= 264 nm)
[13] = Metal chelating activity assessed as compound-Cu2+ complex formation by measuring red shift at 1:1 ratio in presence of CuSO4 by UV-Vis spectra analysis (Rvb= 265 nm)
[14] = molecular target: Amyloid-beta precursor protein (Homo sapiens) (UniProt P05067); assay: Inhibition of Cu2+ induced amyloid beta (1 to 40) (unknown origin) aggregation assessed as disapperance of fibrillar assembly at 80 uM incubated for 36 hrs by TEM analysis
Summary of the method: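 Aβ1-40 (40 μM) incubated with CuSO4 (40 μM) and test peptide (80 μM) in PBS pH 7.4 at 37 °C for 36 h, then imaged by TEM. Representative image from several repeats.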

[15] = molecular target: Amyloid-beta precursor protein (Homo sapiens) (UniProt P05067); assay: Inhibition of Cu2+ induced amyloid beta (1 to 40) (unknown origin) aggregation assessed as reduction in fibrils at 80 uM incubated for 36 hrs in presence of CuSO4 by thioflavin S based fluorescence analysis; details: in the assay text read “thioflavin T” for “thioflavin S”
Summary of the method: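 Aβ1-40 (40 μM) with CuSO4 (40 μM) and test peptide (80 μM) in PBS pH 7.4, 37 °C, 36 h. ThT fluorescence read at ex 440 nm / em 485 nm, with ThT-plus-PBS reference subtracted. Mean of three independent experiments ± SD.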

[16] = Metal chelating activity assessed as compound-Cu2+ complex formation by measuring exothermic event at 50 uM in presence of CuSO4 by isothermal titration calorimetry assay
Summary of the method: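 ITC at 27 °C in 20 mM Tris-HCl pH 7.4. Metal solution (1.5 mM) in the syringe was titrated into peptide (50 μM) in the cell over 30 injections. Heats of dilution of metal into buffer were subtracted. ΔH, ΔS, K and n were fitted with a sequential two-site binding model.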

[17] = molecular target: Amyloid-beta precursor protein (Homo sapiens) (UniProt P05067); assay: Inhibition of amyloid beta (1 to 40) (unknown origin) aggregation at 1 M incubated for 6 days by thioflavin S based fluorescence analysis relative to control; details: time 6.0 day
[18] = molecular target: Amyloid-beta precursor protein (Homo sapiens) (UniProt P05067); assay: Inhibition of amyloid beta (1 to 40) (unknown origin) aggregation assessed as reduction in fibrillar assembly at 2 M incubated for 6 days by TEM analysis; details: time 6.0 day; summary of the method: as §1
[19] = Drug uptake in mouse Neuro2a cells assessed as drug co-localization in cell at 100 uM in presence of PA19fCP-FI by confocal microscopy; assay type: ADME, cell-based; details: n2a
Summary of the method: (§3)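 Neuro2a cells treated with fluorescein- or Rhodamine B-labelled peptide at 100 μM, alone or together. Green and red fluorescence imaged in bright and dark field at 20×. Co-localization checked by confocal imaging at 63×, with green and red channels captured separately and then merged.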

[20] = Drug uptake in mouse Neuro2a cells assessed as drug internalization in cytoplasm at 100 uM by confocal microscopy; assay type: ADME; details: n2a; summary of the method: as §3
[21] = Cytotoxicity against mouse Neuro2a cells assessed as reduction in cell viability by MTT assay; assay type: toxicity, cell-based, N2a
Summary of the method: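 Neuro2a mouse neuronal cells treated with fluorescently labelled peptides; viability read by MTT after 24 h. IC50 calculated from linear regression of viability versus concentration.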

Homo sapiens [22] = species: Homo sapiens; assay: Binding affinity to Rhodamine B labelled amyloid beta (9-21 residues) (unknown origin) assessed as increase in fluorescence intensity of Rhodamine B at 20 uM incubated for 24 hrs by FRET analysis (Rvb= 601 nm)
Summary of the method: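 FRET between fluorescein-labelled cyclic peptide (donor) and Rhodamine B-labelled Aβ9-21 model peptide (acceptor), mixed 1:1, ~20 μM each in PBS (50 mM, pH 7.4), incubated 24 h at 37 °C. Donor and mixture excited at 492 nm, acceptor alone at 567 nm; emission spectra recorded. Representative of several independent repeats.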

[23] = Drug uptake in mouse Neuro2a cells assessed as drug internalization in cell membrane at 100 uM by confocal microscopy; assay type: ADME; details: n2a; summary of the method: as §3
[24] = Drug uptake in mouse Neuro2a cells assessed as drug co-localization in cell at 100 uM in presence of MA.beta-RhB by confocal microscopy; assay type: ADME, cell-based; details: n2a; summary of the method: as §3

| Structure (SMILES) | inhibition [1] | inhibition [4] | inhibition [9] | inhibition [10] | inhibition [11] | inhibition [17] | inhibition [18] | IC50 [21] | also measured |
| --- | --- | --- | --- | --- | --- | --- | --- | --- | --- |
| CC(C)C[C@@H]1NC(=O)[C@H](CCCCNC(=O)c2ccccn2)NC(=O)[C@H](CCC(N)=O)NC(=O)[C@H](C)NC(=O)[C@H](Cc2ccccc2)NC(=O)[C@@H](Cc2ccccc2)NC(=O)[C@H](C(C)C)NC1=O | Active | 85% | 32.4% | 85.6% | 85% | 52.6% | Active |  | inhibition [2]: Active; inhibition (Lipid bilayer): Active; Activity (Homo sapiens [3]): 84.3%; OD [5]: 267 nm; Activity [6]: Active; OD [7]: 268 nm; inhibition [8]: Tde; OD [12]: 270 nm; OD [13]: 271 nm; inhibition [14]: Active; inhibition [15]: Active; Activity [16]: Active |
| CCN(CC)c1ccc2c(-c3ccc(C(=O)N(C)CC(=O)NCC(=O)N[C@@H](Cc4ccc(O)cc4)C(=O)N[C@@H](CCC(=O)O)C(=O)N[C@H](C(=O)N[C@@H](Cc4c[nH]cn4)C(=O)N[C@@H](Cc4c[nH]cn4)C(=O)N[C@@H](CCC(N)=O)C(=O)N[C@@H](CCCCN)C(=O)N[C@@H](CC(C)C)C(=O)N[C@H](C(=O)N[C@@H](Cc4ccccc4)C(=O)N[C@@H](Cc4ccccc4)C(=O)N[C@@H](C)C(=O)NCC(N)=O)C(C)C)C(C)C)cc3)c3ccc(N(CC)CC)cc3[o+]c2c1 (X1-[Sar]GYEVHHQKLVFFAG-NH2) |  |  |  |  |  |  |  | 150 µM | Drug uptake [19]: Active; Drug uptake [20]: Active |
| CC(C)C[C@@H]1NC(=O)[C@H](CCCCNC(=O)c2ccccn2)NC(=O)[C@H](CCCCNC(=S)Nc2ccc(-c3c4ccc(=O)cc-4oc4cc(O)ccc34)c(C(=O)O)c2)NC(=O)[C@H](CCC(N)=O)NC(=O)[C@H](C)NC(=O)[C@H](Cc2ccccc2)NC(=O)[C@@H](Cc2ccccc2)NC(=O)[C@H](C(C)C)NC1=O |  |  |  |  |  |  |  | 200 µM | OD (Homo sapiens [22]): 604 nm; Drug uptake [23]: Active; Drug uptake [24]: Active |

Continued, in another order:

| inhibition [1] | inhibition [4] | inhibition [9] | inhibition [10] | inhibition [11] | inhibition [17] | inhibition [18] | Structure (SMILES) | IC50 [21] | also measured |
| --- | --- | --- | --- | --- | --- | --- | --- | --- | --- |
| Active | 74% | 25.2% | 73.7% | 74% | 47.9% | Active | CC(C)C[C@@H]1NC(=O)[C@H](CCCCN)NC(=O)[C@H](CCC(N)=O)NC(=O)[C@H](C)NC(=O)[C@H](Cc2ccccc2)NC(=O)[C@@H](Cc2ccccc2)NC(=O)[C@H](C(C)C)NC1=O |  |  |
|  |  | 7.9% | 27.2% |  | 15.1% |  | CC(=O)N[C@@H](CCCCN)C(=O)N[C@@H](CC(C)C)C(=O)N[C@H](C(=O)N[C@H](Cc1ccccc1)C(=O)N[C@@H](Cc1ccccc1)C(=O)N[C@@H](C)C(=O)N[C@@H](CCC(N)=O)C(=O)O)C(C)C |  |  |
